# In PubChem BioAssay:
# Active and inactive are the calls of the source.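 How the source made its calls, unless noted: active means inhibition above 20% together with a positive visual image hit; inconclusive means visual image hit but inhibition not above 20%; inactive means no visual image hit.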
# How the values were obtained:
# [1] = inhibitors of TNFa-induced NFkB p65 translocation, primary screen, imaging, HUVEC, MLSMR starter and 10KST1 sets (AID 438); settings: HUVEC TNFa-induced p65 nuclear translocation; cell count: measured here: nuclei count (cytotoxicity indicator), at 2.08 µM; inhibition: at 2 µM, stronger effect = higher value, 0% TNFa-plus-vehicle, 100% no-TNFa wells;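 further: compound added about 3h40 before a 20 min TNFalpha stimulation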;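 on inhibition: signal is the nuclear over cytoplasmic p65 intensity ratio per well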
# [2] = inhibitors of mutant huntingtin aggregation, primary screen, imaging, exon1htt(103Q)mCFP cells, high-content imaging (AID 483;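 active means visual image review flags a hit and inhibition of aggregation exceeds 20%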;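 further: compound exposure lasted 3 days before fixation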;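 on nuclei count: percent of the per-plate median nuclei count of sample wells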); settings: exon1htt(103Q)mCFP cell line, aggregate imaging, at 2 µM; inhibition of aggregation: stronger effect = higher value; nuclei count: measured here: cell count, toxicity
# [3] = inhibitors of E-selectin induction by TNFa, primary screen, imaging, HUVEC, immunofluorescence, MLSMR starter and 10KST1 sets (AID 487;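 active means visually confirmed hit in the image check and inhibition above 20%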;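 on inhibition: signal is fraction of cell area covered by stained E-selectin grains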;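 on nuclei count: 100% = median nuclei count of all wells on the same plate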); settings: HUVEC TNFalpha-induced E-selectin immunofluorescence imaging, at 2 µM; inhibition: stronger effect = higher value; nuclei count: measured here: cell number, toxicity
# [4] = target: Voltage-gated potassium channel subunit beta-2 (Rattus norvegicus) (UniProt P62483); test: KvBeta enzyme negative modulators, primary screen, biochemical, NADPH fluorescence (AID 622;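 active means fluorescence slope higher than the sample average by over 3 SD, cut at about -0.22 in these data, passing the limit was not always enough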;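 further: slope of raw intensity against log time taken from 70 to 1610 s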); settings: recombinant KvBeta, 4-cyanobenzaldehyde reduction, at 10 µM, stronger effect = higher value
# Sequence of Voltage-gated potassium channel subunit beta-2 (Rattus norvegicus) (P62483 whole entry, looked up): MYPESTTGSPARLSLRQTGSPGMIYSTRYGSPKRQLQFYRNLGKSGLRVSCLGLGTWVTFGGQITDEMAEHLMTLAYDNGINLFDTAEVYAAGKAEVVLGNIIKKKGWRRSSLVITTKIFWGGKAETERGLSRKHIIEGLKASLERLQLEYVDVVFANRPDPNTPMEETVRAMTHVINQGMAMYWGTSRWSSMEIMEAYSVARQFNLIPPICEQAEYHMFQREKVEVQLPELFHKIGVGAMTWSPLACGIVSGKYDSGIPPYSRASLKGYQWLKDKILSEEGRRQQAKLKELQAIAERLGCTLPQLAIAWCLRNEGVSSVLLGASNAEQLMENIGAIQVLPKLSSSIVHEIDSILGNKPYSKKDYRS
# [5] = target: Voltage-gated potassium channel subunit beta-2 (Rattus norvegicus) (UniProt P62483); test: KvBeta positive modulators, primary screen, biochemical, NADPH fluorescence (AID 623;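 active means NADPH fluorescence slope more negative than the mean of all samples by about 3 SD, 99.7% confidence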;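 further: fluorescence intensity change per second fitted from 20 to 320 s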); settings: Recombinant KvBeta, NADPH fluorescence decrease slope, 10 min; at 10 µM; stronger effect = lower value
# [6] = target: Muscarinic acetylcholine receptor M4 (Homo sapiens) (UniProt P08173); test: compounds altering M4/GIRK thallium flux, either direction, primary screen, M4 allosteric agonist project, cell-based, HEK293 M4/GIRK, BTC-AM (AID 625;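 active means fluorescence slope after compound addition differing from the mean of all tested samples at 99.7% confidence, mostly higher but some lower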;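 further: thallium influx through GIRK channels coupled to M4 in HEK293 cells with BTC-AM dye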); settings: at 10 µM, actives lie on both sides
# Sequence of Muscarinic acetylcholine receptor M4 (Homo sapiens) (P08173 whole entry, looked up): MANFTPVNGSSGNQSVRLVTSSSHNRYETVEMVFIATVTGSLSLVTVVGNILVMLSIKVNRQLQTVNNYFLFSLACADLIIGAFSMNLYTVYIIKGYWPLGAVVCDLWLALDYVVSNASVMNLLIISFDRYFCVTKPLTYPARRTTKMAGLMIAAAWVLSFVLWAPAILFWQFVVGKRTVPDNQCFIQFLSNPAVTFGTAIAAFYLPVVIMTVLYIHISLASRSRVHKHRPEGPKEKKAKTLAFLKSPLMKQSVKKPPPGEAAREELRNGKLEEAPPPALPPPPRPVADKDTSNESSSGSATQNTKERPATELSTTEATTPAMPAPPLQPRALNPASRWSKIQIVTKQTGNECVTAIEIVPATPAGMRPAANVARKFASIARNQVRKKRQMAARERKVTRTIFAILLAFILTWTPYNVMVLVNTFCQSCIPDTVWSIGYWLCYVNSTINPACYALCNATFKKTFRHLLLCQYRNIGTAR
# Method in brief: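 assay system = HEK293 cells with M4 receptor and GIRK channels | medium = pH 7.3 thallium assay buffer | doses = 10 µM final, single point | timing = cells overnight at 37 °C, BTC-AM loading 1 h, reads 2 min total | signal = BTC-AM fluorescence, 1 Hz kinetic reads | read-out = post-addition slope, 15–24 s, of baseline-normalized fluorescence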
# [7] = inhibitors of Sendai virus-induced IRF3 signaling, primary screen, TLR/RLR signaling modifier project, cell-based, Sendai virus stimulus, luciferase, 10K MLSCN set (AID 602276;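 active means inhibition at or above 50% at 10 µM; inactive means inhibition below 50%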;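 further: firefly luciferase from ISG56 promoter only with Renilla not read in this screen; 0% = Sendai virus plus DMSO and 100% = medium plus DMSO without virus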); settings: HEK293 RL24 IRF3 luciferase reporter, at 10 µM, stronger effect = higher value
# [8] = inhibitors of poly I:C-induced TLR3 signaling, primary screen, cell-based, poly I:C stimulus, luciferase, 10K MLSCN set (AID 602277;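 active means inhibition of the reporter signal at or above 50%; inactive means inhibition below 50%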); settings: HEK293-TLR3 RL24 IRF3 luciferase reporter, at 10 µM, stronger effect = higher value
SMILES,cell count [1],inhibition [1],inhibition of aggregation [2],nuclei count [2],inhibition [3],nuclei count [3],fluorescence slope [4],NADPH fluorescence slope [5],fluorescence slope [6],inhibition [7],inhibition [8]
CCc1nnc(NC(=O)c2ccc(-c3cccc(C(F)(F)F)c3)o2)s1,730,-2.9% (inactive),43.6% (inactive),76.5%,-24.2% (inactive),99.1%,-0.528 (inactive),-4.6e-05 (inactive),0.00667 (inactive),-0.00167% (inactive),-0.904% (inactive)
CCC(=O)N1CCc2cc(S(=O)(=O)CCC(=O)Nc3nc(C)cs3)ccc21,606,5.7% (inactive),9.7% (inactive),95.8%,-144% (inactive),158%,-0.439 (inactive),7.6e-05 (inactive),0.00524 (inactive),19.2% (inactive),21.5% (inactive)
COCCOC(=O)C1=C(C)N=c2s/c(=C\c3cccs3)c(=O)n2C1c1cccs1 (centres undefined),331,-4.7% (inactive),-47% (inactive),98.1%,-148% (inactive),110%,-0.251 (inactive),-1.4e-05 (inactive),0.00423 (inactive),-5.37% (inactive),-16.7% (inactive)
CCOC(=O)/C=C(\C)Sc1cc(=O)oc2ccccc12,571,18.4% (inactive),-8.4% (inactive),93.3%,-103% (inactive),126%,-0.549 (inactive),-6e-05 (inactive),0.00418 (inactive),25.8% (inactive),47.5% (inactive)
O=C(c1ccccc1)c1coc2ccc(O)c(CN3CCOCC3)c12,651,-5.8% (inactive),8.4% (inactive),77.4%,1.5% (inactive),102%,-0.577 (inactive),3.5e-06 (inactive),0.00407 (inactive),14.5% (inactive),18.2% (inactive)
CCOC(=O)CC(NS(=O)(=O)c1ccc(NC(C)=O)cc1)c1ccc(OCC)cc1 (centres undefined),376,9.9% (inactive),-7.9% (inactive),95.7%,-101% (inactive),126%,-0.588 (inactive),3.6e-06 (inactive),0.00588 (inactive),14% (inactive),17.3% (inactive)
Cc1ccc(-n2c(=O)c3sccc3n(CC(=O)NCc3ccco3)c2=O)cc1,488,0.3% (inactive),21.9% (inactive),103%,-9.8% (inactive),108%,-0.579 (inactive),-3.1e-05 (inactive),0.0056 (inactive),6.07% (inactive),12.8% (inactive)
CCOC(=O)N1CCN(C(=O)Nc2ccc(Cl)cc2)CC1,356,-3.2% (inactive),10.6% (inactive),99.4%,21.3% (inactive),103%,-0.462 (inactive),-4.1e-05 (inactive),0.00495 (inactive),10.8% (inactive),3.42% (inactive)
CN(C)CCSc1nnc2sc3ccccc3n12,599,-5% (inactive),-2.2% (inactive),105%,-71.5% (inactive),110%,-0.477 (inactive),-5.9e-05 (inactive),0.00534 (inactive),-0.357% (inactive),12.6% (inactive)
CN1CCN(CC(=O)Nc2ccc(Cl)cc2Cl)CC1,445,-3.5% (inactive),0% (inactive),103%,66.8% (inactive),78.8%,-0.619 (inactive),7.6e-06 (inactive),0.00642 (inactive),11% (inactive),14.7% (inactive)
COc1cc(C)nc(NS(=O)(=O)c2ccc(C)cc2)n1,399,3.9% (inactive),-0.3% (inactive),97.2%,-45.6% (inactive),109%,-0.563 (inactive),-2.7e-05 (inactive),0.00648 (inactive),20.8% (inactive),23% (inactive)
Clc1ccccc1-c1nnc2sc(-c3ccccn3)nn12,420,-4.1% (inactive),24.3% (inactive),84.8%,-102% (inactive),118%,-0.447 (inactive),-6.3e-05 (inactive),0.00382 (inactive),14.6% (inactive),14.1% (inactive)
CC(C)(C)n1nnnc1C(c1cccc(C#N)c1)N1CCC(Cc2ccccc2)CC1 (centres undefined),613,-13.9% (inactive),30.1% (inactive),81.1%,-8% (inactive),128%,-0.571 (inactive),-3.4e-05 (inactive),0.00477 (inactive),25.2% (inactive),36.8% (inactive)
O=c1[nH]c2ccc(S(=O)(=O)N3CCN(C4CCCCC4)CC3)cc2[nH]c1=O,264,-7.8% (inactive),-36.5% (inactive),90.7%,-52.5% (inactive),122%,-0.484 (inactive),-0.000259 (inactive),0.00453 (inactive),-0.0358% (inactive),6.71% (inactive)
